Data on 3 compounds can be found in ChEMBL document CHEMBL1150285, “Combination of non-natural D-amino acid derivatives and allophenylnorstatine-dimethylthioproline scaffold in HIV protease inhibitors have high efficacy in mutant HIV” (J Med Chem, 2008).

Series [1] relates to Human immunodeficiency virus 1. The experiment in a line: Antiviral activity against HIV1 3B in human MT4 cells assessed as inhibition of viral-induced cytopathic effect by MTT method. The series is classed as functional, organism-based. The conditions noted are these: Human immunodeficiency virus 1, 3B.
Series [2] in a line: Cytotoxicity against human MT4 cells by MTT assay. The format is cell-based.
The nature of series [3]: Selectivity index, ratio of CC50 for human MT4 cells to EC50 for HIV1 3B. To be noted: MT4 cells.
For series [4], the system named is Human immunodeficiency virus 1. As to the kind of experiment: Antiviral activity against wild type HIV1 NL432. The series is classed as functional, organism-based. The conditions noted are these: Human immunodeficiency virus 1, NL432.
The subject of series [5] is Human immunodeficiency virus 1. As to the kind of experiment: Antiviral activity against nelfinavir-resistant HIV1 NL432. The series is classed as functional, organism-based. The conditions noted are these: Human immunodeficiency virus 1, NL432.
The test system of series [6] is Human immunodeficiency virus 1. As to the kind of experiment: microbe, parasite or virus in culture. The series is classed as functional, organism-based. To be noted: Human immunodeficiency virus 1, NL432.
The subject of series [7] is Human immunodeficiency virus 1. As to the kind of experiment: microbe, parasite or virus in culture. The format is functional, organism-based. The conditions noted are these: Human immunodeficiency virus 1, NL432. This is another data set of the same source.
Series [8] relates to Human immunodeficiency virus 1. As to the kind of experiment: Antiviral activity against HIV1 3B in presence of 10% fetal calf serum. The series is classed as functional, organism-based. To be noted: Human immunodeficiency virus 1, 3B.
The subject of series [9] is Human immunodeficiency virus 1. The experiment in a line: Antiviral activity against HIV1 3B in presence of 10% fetal calf serum and alpha1 acid glycoprotein. The series is classed as functional, organism-based. The conditions noted are these: Human immunodeficiency virus 1, 3B.
In series [10] the test system is Human immunodeficiency virus 1. The experiment in a line: Ratio of EC50 for nelfinavir-resistant HIV1 NL432 to EC50 for wild-type HIV1 NL432. The series is classed as functional.
In the next series the target is Protease (Human immunodeficiency virus 1, UniProt Q9YQ12). The experiment in a line: Inhibition of HIV1 protease. A digest of the protocol: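 HIV-1 protease (2 µg/mL stock in pH 5.5 acetate buffer) was mixed with test compound (10 nM solution in DMSO) in MES-NaOH buffer, pH 5.5, containing DTT, EDTA and NaCl. The mixture was preincubated 5 min at 37 °C, then started with substrate H-Lys-Ala-Arg-Val-Tyr*Phe(p-NO₂)-Glu-Ala-Nle-NH₂. After 60 min at 37 °C, the reaction was stopped with 1N HCl.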
Protease, sequence (Q9YQ12 whole entry): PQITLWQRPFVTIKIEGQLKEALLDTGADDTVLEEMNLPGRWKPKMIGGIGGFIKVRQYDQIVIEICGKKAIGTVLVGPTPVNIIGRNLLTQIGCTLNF

Series [11] has as its target Protease (Human immunodeficiency virus 1) (UniProt Q9YQ12). To be noted: at 1 nM.

Protease (Human immunodeficiency virus 1), sequence (Q9YQ12 as listed by the source): as the sequence (Q9YQ12 whole entry) above

For the compound `CC(=O)N[C@H](COCc1ccccc1)C(=O)N[C@@H](Cc1ccccc1)[C@H](O)C(=O)N1CSC(C)(C)[C@H]1C(=O)NCc1ccccc1C`, the concentration for a half-maximal effect (EC50) in series [1] was found to be 21 nM; in series [4], 23 nM; in series [5], 6.5 nM; in series [6], 77 nM; in series [7], 44 nM; in series [8], 20 nM. In series [9], the EC50 was 278 nM. In [2], this compound had a half-maximal cytotoxic concentration (CC50) of more than 30000 nM. Further, in series [3], the selectivity ratio is more than 1400. For the same compound, the “Ratio EC50” value in [10] worked out at 0.28. The compound further showed an IC50 at Protease of 0.39 nM. The inhibition in series [11] amounted to 64%.
`COc1ccc(CSC[C@@H](NS(C)(=O)=O)C(=O)N[C@@H](Cc2ccccc2)[C@H](O)C(=O)N2CSC(C)(C)[C@H]2C(=O)NCc2ccccc2C)cc1`: the concentration for a half-maximal effect (EC50) in series [1] was 9.3 nM; in [4], 16 nM; in series [5], 0.67 nM; in [6], 20 nM; in series [7], 23 nM; in series [8] it was 9.4 nM. Besides, in series [9], the 50% effective concentration (EC50) came out at 94 nM. The midpoint of cytotoxicity in series [2], the CC50, lay at 10000 nM. In series [3], the selectivity ratio was 1100. In addition, in series [10], the “Ratio EC50” value was determined as 0.04. This compound also showed an IC50 against Protease of 0.26 nM. This compound came in with an inhibition in series [11] of 77%.
In the case of `Cc1ccccc1CNC(=O)[C@H]1N(C(=O)[C@@H](O)[C@H](Cc2ccccc2)NC(=O)[C@@H](COCc2ccccc2)NS(C)(=O)=O)CSC1(C)C`, the EC50 in series [1] was 20 nM; in [4], 22 nM; in series [5], 2.3 nM; in [6] it was 90 nM; in series [7], 92 nM; in [8], 20 nM. Also, the EC50 in series [9] stood at 90 nM. For the same compound, the CC50 in series [2] is 17000 nM. Also, the selectivity ratio in series [3] came out at 850. The “Ratio EC50” value in series [10] is 0.1. Further, inhibition at Protease was half-maximal at 0.56 nM (IC50). For the same compound, in series [11], the inhibition was found to be 59%.

The term EC50 denotes the concentration that produces a half-maximal response. In general, CC50 refers to the concentration at which the toxic effect on the cells reaches its halfway point. A low value points to harm at low concentration. The term IC50 denotes the concentration that inhibits the measured activity by half. The low end stands for greater potency in that assay, the high end for weaker potency in that assay. One may read the inhibition as the percentage by which the read-out fell short of the control. A higher inhibition goes with strong suppression.
